Insulin prom act: TRM-6 insulin promoter activation. activation, % at 2 µM. hit rate 0.81% among 130,000. TRM-6 cells, insulin promoter eGFP reporter, imaging; plate-scaled: unstimulated 0, stimulated control 100;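 active = activation at 2 µM above a set limit, confirmed on inspection of the cell images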;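 also: share of cells whose green reporter signal exceeds an intensity cutoff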
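Test system: human fetal islet-derived TRM-6 cells with tamoxifen-inducible insulin promoter–eGFP reporter. Compound dosing: 2 µM final, single concentration. Incubation: tamoxifen pre-incubation 15 h overnight, then compound exposure 48 h at 37 °C. Signal: fixed-cell fluorescence microscopy, eGFP plus Hoechst.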
Each line names hits and unclear results; the compound was inactive in the other large screens; [ ] = remark or other dose. The entries come from a sample that favours hits as a whole.

CC(C)[C@H](NC(N)=O)C(=O)NCCc1ccc(Cl)cc1Cl	none
CN(C)/C=C(\C#N)C(=O)N/N=C/c1ccccc1	none
O=C(CN1CCc2ccccc2C1)Nc1ccc(F)cc1F	none
COc1ccc(C(=O)OC/C(O)=C(\C#N)c2nc3ccccc3[nH]2)cc1S(=O)(=O)N1CCOCC1	none
COc1ccc(C(=O)Nc2nc(C)cs2)cc1S(=O)(=O)N1CCCC1	Insulin prom act 221
O=C(c1cccnc1)N1CCN(C(=O)c2cccs2)CC1	Insulin prom act 456.3
NS(=O)(=O)c1cccn1-c1ncc(C(F)(F)F)cc1Cl	none
COCCn1c(=S)[nH]c2cc(OC)c(OC)cc2c1=O	none
CN(C)C(=O)c1ccc(COc2ccccc2Br)o1	Insulin prom act 421.1
O=C(/C=C\c1ccc2c(c1)OCO2)Nc1c2c(nn1-c1ccc(Cl)cc1)CSC2	none
CCCOC1(NC(=O)c2ccccc2)C(C)=CC(=O)C=C1C	none
Cc1nn(Cc2c(F)c(F)c(F)c(F)c2F)c(C)c1NC(=O)c1c([N+](=O)[O-])cnn1C	none
Cc1ccc(S(=O)(=O)N2CCN(C(=O)c3cc(=O)c4ccccc4o3)CC2)cc1	none
COc1ccc(COn2c(=O)c(C)[n+]([O-])c3ccccc32)cc1OC	Insulin prom act 86
Cc1c([N+](=O)[O-])c([N+](=O)[O-])nn1CC(=O)N1CCCCC1	none
O=C(CSc1nnc(-c2cccs2)o1)NCC1CN(Cc2ccccc2)CCO1 (centres undefined)	Insulin prom act 75.7
O=C(CSc1ccc(-c2ccccc2)nn1)NCc1ccco1	Insulin prom act 443.8
O=C(NCCc1cccs1)C1CC(c2ccc([N+](=O)[O-])cc2)=NO1 (centres undefined)	none
O=C(Cc1ccccc1F)OCC(=O)N1CCN(C(=O)c2ccco2)CC1	none
CCN(CC)C(=O)C(=O)c1cn(CC(=O)N2CCc3ccccc3C2)c2ccccc12	none
COC(=O)c1ccc(NC(=O)COc2ccc(S(=O)(=O)NC(C)(C)C)cc2)cc1	Insulin prom act 443
CSc1ccccc1-c1nnc(-c2ccccc2)o1	none
CCOC(=S)N/C(=N\S(=O)(=O)c1ccc(C)cc1)c1ccccc1	none
Cc1ccc(-c2ccc(CCC(=O)O)n2CC(=O)O)cc1	none
CCO/N=C(\C)c1c(O)c2ccccc2n(C)c1=O	none
O=C(c1ccccn1)N(Cc1ccco1)C1(C(=O)NC2CCCC2)CCCCC1	Insulin prom act 81
CCCc1cc(C(=O)NNC(=S)NC(C)c2ccccc2)cs1 (centres undefined)	none
Cc1nc2c(c3c1[nH]c1ccccc13)C(O)CC(C)(C)C2 (centres undefined)	none
N#Cc1ccccc1Cn1cc(/C=N/Nc2ccc([N+](=O)[O-])cn2)c2ccccc21	Insulin prom act 400
Cc1c(O)cc2n(c1=O)-c1ccccc1C2(C)C	none
CCCC(C)NC(=S)Nc1cc(C)cc(C)c1 (centres undefined)	none
CCOC(=O)Cn1c(=O)sc2ccccc21	none
Cc1cc(C)n(-c2cc(=O)n(C)c(=O)n2C)n1	none
CC(=O)c1ccc(OCCCC(=O)NC2CCCc3ccccc32)cc1 (centres undefined)	none
Cc1ccc(CSc2nnc(-c3ccncc3)o2)c(C)c1	none
CC(OC(=O)c1cc2sccc2n1C)C(=O)NCc1ccc(F)cc1 (centres undefined)	none
CC(=O)C1=C(c2ccccc2)NC(=O)NC1c1ccccc1OCC(=O)NCc1ccccc1 (centres undefined)	none
CC1CCC(C(C)C)C(OC(=O)CSc2nnc(N)s2)C1 (centres undefined)	none
CC(=O)C1=C(c2ccccc2)OC(N)=C(C#N)C1c1ccc(O)cc1 (centres undefined)	none
Cc1cc(C)nc(NC(=O)CSc2nc3ccccc3o2)n1	none
Cc1ccc(/C(=N/Nc2nc3ccccc3s2)C2=C(O)c3ccccc3C2=O)cc1	none
CCOC(=O)C(=CNc1ccc2c(c1)nnn2-c1ccc(Cl)cc1)C(=O)OCC	none
C=CCN1C(=O)/C(=C\C=C2\N(C)c3ccccc3C2(C)C)SC1=S	Insulin prom act 614[fluoresces]
CCCCC(=O)Nc1ccc(NC(=O)C2CC2)nc1	none
CCC(C)(C(=O)NC1CCCC1)N(Cc1cccs1)C(=O)Cc1cccs1 (centres undefined)	Insulin prom act 82.8
CCC(C)(C(=O)NC1CCCCC1)N(Cc1cccs1)C(=O)c1ccccn1 (centres undefined)	none
Clc1cccc(NCc2cn3cccnc3n2)c1	none
Cc1cccc(N2CCN(Cc3nc(-c4cccc(Oc5ccccc5)c4)oc3C)CC2)n1	none
O=C(Nc1ccc(Cl)cc1C(=O)N1CCOCC1)c1cccc([N+](=O)[O-])c1	none
CCc1ccc(NC(=O)CSc2ccccn2)cc1	none
CCOC(=O)C(NC(=O)Nc1ncccn1)(Oc1ccccc1)C(F)(F)F (centres undefined)	Insulin prom act 190.0
CC(NC(=O)CSc1nc(=O)cc(N)n1-c1ccccc1)c1ccccc1 (centres undefined)	none
CC(C)Cc1ccc(C(C)C(=O)O)cc1 (centres undefined)	none
CCOc1ccccc1C(=O)Nc1cnn(Cc2ccc(F)cc2)c1	none
Cc1c(=O)n(OCc2ccccc2)c2ccccc2[n+]1[O-]	none
COc1cc(CN2C(=S)NC(C)(C)CC2(C)O)cc(OC)c1 (centres undefined)	none
COC(=O)c1ccc(S(=O)(=O)NNC(=O)COc2ccc(C)cc2)cc1	none
CC1SC(c2ccc(Cl)cc2)NC1=O (centres undefined)	Insulin prom act 443.8
CCC(=O)N1CCN(c2ccccc2NC(=O)COc2ccccc2Cl)CC1	none
CCCCCCOc1ccc(-c2ccc(C#N)cn2)cc1	none
Cc1ccccc1C(=O)Nc1ccnc(-c2ccncc2)n1	none
CN(C)CCCOC(=O)c1ccccc1	none
O=C(OC1C2CCC1C1CN(CCc3ccccc3)CC12)c1ccccc1 (centres undefined)	none
CC(=O)c1cccc(NC(=O)N2CCCC2C(=O)NCc2ccc3c(c2)OCO3)c1 (centres undefined)	none
c1cc2c3c(cccc3c1)C(N1CCN(C3=Nc4cccc5cccc3c45)CC1)=N2	none
CC(=O)c1c(C)[nH]c(C(=O)OCc2ccccc2F)c1C	none
CC1CCN(C(=O)COc2cccc3c2CCN(Cc2ccccc2)C3=O)CC1	none
CCc1ccc(N(C(=O)Cn2nnc(-c3ccccc3)n2)C(C(=O)NC2CCCCC2)c2ccccn2)cc1 (centres undefined)	none
CCCCCC(=O)NNC1=NCC(Cc2cccc(Cl)c2)S1 (centres undefined)	none
Cc1cc(C2C(C#N)=C(N)SC(N)=C2C#N)c(C)s1	none
COc1ccc2[nH]c(=O)c(CN(Cc3nnnn3Cc3ccc(F)cc3)CC3CCCO3)cc2c1 (centres undefined)	none
Cn1cc(/C=N/NC(=O)COc2ccccc2[N+](=O)[O-])c2ccccc21	none
Cc1ccccc1CN1CCc2c(OCC(=O)N3CCCc4ccccc43)cccc2C1=O	Insulin prom act 128
CC(C)C(c1nnnn1Cc1ccc(F)cc1)N1CCN(Cc2ccc3c(c2)OCO3)CC1 (centres undefined)	Insulin prom act 121.4
CC1c2c([nH]c3ccccc23)CCC1C(=O)O (centres undefined)	none
COc1ccc(N=C2S/C(=C\c3cccs3)C(=O)N2CC(C)C)cc1	none
Cc1ccc(C(=O)C(C)OC(=O)c2ccccc2[N+](=O)[O-])cc1 (centres undefined)	none
CCN=C1SC(CC(N)=O)C(=O)N1CC (centres undefined)	none
C=CCN1C(=O)C2C3CC(=O)C(c4ccccc43)C2C1=O (centres undefined)	none
CCOC(=O)c1c(NC(=O)CSc2nc3ccccc3c(=O)n2-c2ccccc2)sc(C(C)=O)c1C	none
CN(C)c1ccc(/C=C/c2ccncc2)cc1	Insulin prom act 87
COc1cccc(-c2nnc(SCC(=O)NCc3ccc4c(c3)OCO4)n2Cc2ccco2)c1	none

Compound activity as filed in PubChem.
